Results taken from ChEMBL document CHEMBL1143117, “Synthesis and SAR of 2-aryloxy-4-alkoxy-pyridines as potent orally active corticotropin-releasing factor 1 receptor antagonists” (J Med Chem, 2008).
Values after ≈ are worked out from the molar mass of the structure shown.

Assays:
[1] = molecular target: T1, Corticotropin-releasing factor receptor 1 (Rattus norvegicus, UniProt P35353); test: Displacement of [125]oCRF from rat cortex CRF1 receptor
T1 sequence (P35353 whole entry): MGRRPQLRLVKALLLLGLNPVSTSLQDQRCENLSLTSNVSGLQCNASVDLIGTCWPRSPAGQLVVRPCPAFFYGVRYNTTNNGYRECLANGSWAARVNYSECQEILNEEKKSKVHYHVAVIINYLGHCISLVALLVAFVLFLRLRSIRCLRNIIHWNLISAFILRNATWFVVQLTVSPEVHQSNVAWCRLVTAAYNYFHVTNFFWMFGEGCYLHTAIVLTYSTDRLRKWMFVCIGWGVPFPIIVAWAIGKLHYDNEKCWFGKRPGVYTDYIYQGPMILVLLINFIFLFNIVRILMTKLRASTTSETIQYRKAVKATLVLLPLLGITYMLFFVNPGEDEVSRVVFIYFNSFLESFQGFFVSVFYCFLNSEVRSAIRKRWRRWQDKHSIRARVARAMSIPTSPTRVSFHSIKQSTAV
In short: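 Rat cortex binding used ¹²⁵I-ovine-CRF as radioligand. pIC50 ± SEM and IC50 are geometric means of at least three experimental runs.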

Rattus norvegicus [2] = test: Ex vivo displacement of [125]oCRF from CRF1 receptor in rat cortex at 3.2 mg/kg, sc; assay type: functional; conditions: route subcutaneous
In short: (§1)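 Rats received 3.2 mg/kg p.o. or s.c. per line, and cortex and pituitary binding of ¹²⁵I-oCRF was measured 1 h later by one of two methods. Homogenate method: 25 mg wet tissue/mL in PIPES pH 7.0 buffer, 40 pM ligand, 2 h at room temperature, centrifuged, filtered, scintillation counted. Autoradiographic method: male Sprague-Dawley rats (N = 4), 16 µm sections, 60 pM ligand, 1 h at room temperature. Nonspecific binding was set with 1 µM rat/human CRF. Percent inhibition is mean ± SD.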

Rattus norvegicus [3] = test: Ex vivo displacement of [125]oCRF from CRF1 receptor in rat pituitary at 3.2 mg/kg, sc; assay type: functional; conditions: route subcutaneous; in short: as §1
Rattus norvegicus [4] = test: Ex vivo displacement of [125]oCRF from CRF1 receptor in rat cortex at 3.2 mg/kg, po; assay type: functional; in short: as §1
Rattus norvegicus [5] = test: Ex vivo displacement of [125]oCRF from CRF1 receptor in rat pituitary at 3.2 mg/kg, po; assay type: functional; in short: as §1
[6] = Dissociation constant, pKa of the compound; assay type: physicochemical
In short: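 UV spectrophotometric pKa determination, with the value extrapolated to 0% organic solvent.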

[7] = Solubility of the compound; assay type: physicochemical
In short: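 Kinetic water solubility was measured in an in-house high-throughput assay.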

[8] = molecular target: Corticotropin-releasing factor receptor 1 (Rattus norvegicus) (UniProt P35353); test: Inhibition of CRF1 receptor
[9] = molecular target: T1, Corticotropin-releasing factor receptor 1; test: Antagonist activity at rat cortex CRF1 receptor assessed as inhibition of CRF-stimulated adenylate cyclase activity; assay type: functional, tissue-based
[10] = molecular target: T2, Corticotropin-releasing factor receptor 1 (Homo sapiens, UniProt P34998); test: Antagonist activity at human CRF1 receptor endogenously expressed in human IMR32 cells; assay type: functional, cell-based, IMR-32
T2 sequence (P34998 whole entry): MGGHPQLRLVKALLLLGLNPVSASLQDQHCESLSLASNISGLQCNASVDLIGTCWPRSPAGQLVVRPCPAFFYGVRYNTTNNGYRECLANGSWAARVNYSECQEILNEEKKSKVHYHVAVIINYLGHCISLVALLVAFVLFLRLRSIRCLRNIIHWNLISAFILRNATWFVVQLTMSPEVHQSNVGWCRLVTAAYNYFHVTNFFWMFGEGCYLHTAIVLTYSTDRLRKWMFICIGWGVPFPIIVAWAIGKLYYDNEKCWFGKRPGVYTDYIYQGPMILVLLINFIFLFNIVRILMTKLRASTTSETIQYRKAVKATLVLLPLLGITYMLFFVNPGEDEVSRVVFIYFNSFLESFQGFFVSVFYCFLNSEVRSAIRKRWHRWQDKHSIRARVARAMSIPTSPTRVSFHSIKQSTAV

Rattus norvegicus [11] = test: Attenuation of HPA axis activation in po dosed rat assessed as blockade of oCRF-induced elevation of plasma ACTH; assay type: functional
In short: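 Rats were dosed orally, then challenged with exogenous oCRF at 4 µg/kg i.v., and plasma ACTH was measured. The MED was judged against CRF alone by one-way ANOVA with Dunnett's post hoc test (N = 12). ID50 (p.o.) was calculated with a confidence interval.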

[12] = Solubility at pH 7; assay type: physicochemical; conditions: buffer
[13] = Solubility at pH 2; assay type: physicochemical; conditions: buffer

## C/C=C(\CC)Oc1cc(C)nc(Oc2c(C)cc(C)cc2C)c1C (mixture of isomers)
[1]
  IC50: 0.016 µM
Rattus norvegicus [2]
  inhibition in vivo at 3.2 mg/kg: 75%
Rattus norvegicus [3]
  inhibition in vivo at 3.2 mg/kg: 55%

## CCC(CC)Oc1cc(C)nc(Oc2c(C)cc(C)cc2C)c1
[1]
  IC50: 0.15 µM

## CCC(CC)Oc1cc(C)nc(Oc2c(C)cc(C(N)=O)cc2C)c1C
[1]
  IC50: 0.018 µM
Rattus norvegicus [4]
  inhibition in vivo at 3.2 mg/kg: 33%
Rattus norvegicus [5]
  inhibition in vivo at 3.2 mg/kg: 15%

## CCC(CC)Oc1cc(C)nc(Oc2c(C)cccc2C)c1C
[1]
  IC50: 0.11 µM

## CCc1c(OC(CC)CC)cc(C)nc1Oc1c(C)cc(C)cc1C
[1]
  IC50: 0.0091 µM
Rattus norvegicus [2]
  inhibition in vivo at 3.2 mg/kg: 57%
Rattus norvegicus [3]
  inhibition in vivo at 3.2 mg/kg: 66%

## CCC(CC)Oc1cc(C)nc(Oc2c(C)cc(I)cc2C)c1C
[1]
  IC50: 0.012 µM
Rattus norvegicus [2]
  inhibition in vivo at 3.2 mg/kg: 27%
Rattus norvegicus [3]
  inhibition in vivo at 3.2 mg/kg: 72%

## CCc1cc(OC(CC)CC)c(C)c(Oc2c(C)cc(C)cc2C)n1
[1]
  IC50: 0.086 µM

## CCC(CC)Oc1cc(C)nc(Oc2c(C)cc(Br)cc2C)c1C
[1]
  IC50: 0.0026 µM
Rattus norvegicus [4]
  inhibition in vivo at 3.2 mg/kg: 47%
Rattus norvegicus [5]
  inhibition in vivo at 3.2 mg/kg: 84%

## CCC(CC)Oc1cc(C)nc(Oc2c(C)cc(C)cc2C)c1N(C)C
[1]
  IC50: 0.025 µM

## CCCc1cc(C)c(Oc2nc(C)cc(OC(CC)CC)c2C)c(C)c1
[1]
  IC50: 0.0098 µM
Rattus norvegicus [2]
  inhibition in vivo at 3.2 mg/kg: 42%
Rattus norvegicus [3]
  inhibition in vivo at 3.2 mg/kg: 34%

## CCC(CC)Oc1cc(C)nc(Oc2c(C)cc(C)cc2C)c1Br
[1]
  IC50: 0.0098 µM

## CCC(CC)Oc1cc(C)nc(Oc2c(C)cc(CO)cc2C)c1C
[1]
  IC50: 0.061 µM
Rattus norvegicus [4]
  inhibition in vivo at 3.2 mg/kg: 42%
Rattus norvegicus [5]
  inhibition in vivo at 3.2 mg/kg: -20%

## CCC(CC)Oc1cc(C)nc(Oc2c(C)cc(C)nc2C)c1C
[1]
  IC50: 0.01 µM
[6]
  pKa: 4.97
[7]
  solubility: 10 µg/mL (≈ 30.4 µM)
Rattus norvegicus [2]
  inhibition in vivo at 3.2 mg/kg: 70%
Rattus norvegicus [3]
  inhibition in vivo at 3.2 mg/kg: 6%

## CCC(CC)Oc1nc(C)cc(Oc2c(C)cc(C)cc2C)c1C
[8]
  IC50: 3.4 µM

## CCC(CC)Oc1cc(C)nc(Oc2c(C)cc(C)cc2C)c1[N+](=O)[O-]
[1]
  IC50: 0.015 µM
Rattus norvegicus [2]
  inhibition in vivo at 3.2 mg/kg: 59%
Rattus norvegicus [3]
  inhibition in vivo at 3.2 mg/kg: 35%

## CCC(CC)Oc1c(C)c(C)nc(Oc2c(C)cc(C)cc2C)c1C
[1]
  IC50: 0.18 µM

## CCC(CC)Oc1cc(C)nc(Oc2c(C)cc(OC(C)C)cc2C)c1C
[1]
  IC50: 0.11 µM

## CCC(CC)Oc1cc(C)nc(Oc2c(C)cc(C(C)(C)O)cc2C)c1C
[1]
  IC50: 0.04 µM

## CCC(CC)Oc1cc(C)nc(Oc2c(C)cc(Cl)cc2C)c1C
[1]
  IC50: 0.0055 µM
Rattus norvegicus [4]
  inhibition in vivo at 3.2 mg/kg: 66%
Rattus norvegicus [5]
  inhibition in vivo at 3.2 mg/kg: 76%

## CCC(CC)Oc1cc(C)nc(Oc2c(C)cc(COC)cc2C)c1C
[1]
  IC50: 0.0032 µM
Rattus norvegicus [4]
  inhibition in vivo at 3.2 mg/kg: 57%
Rattus norvegicus [5]
  inhibition in vivo at 3.2 mg/kg: 12%

## CCOc1cc(C)c(Oc2nc(C)cc(OC(CC)CC)c2C)c(C)c1
[1]
  IC50: 0.02 µM
Rattus norvegicus [4]
  inhibition in vivo at 3.2 mg/kg: 43%
Rattus norvegicus [5]
  inhibition in vivo at 3.2 mg/kg: 33%

## CCC(COC)Oc1cc(C)nc(Oc2c(C)cc(C)cc2C)c1C (stereo unspecified)
[1]
  IC50: 0.011 µM
Rattus norvegicus [2]
  inhibition in vivo at 3.2 mg/kg: 75%
Rattus norvegicus [3]
  inhibition in vivo at 3.2 mg/kg: 49%

## CCC(CC)Oc1cc(C)nc(Oc2c(C)cc(C)cc2C)c1N
[1]
  IC50: 0.012 µM
Rattus norvegicus [2]
  inhibition in vivo at 3.2 mg/kg: 78%
Rattus norvegicus [3]
  inhibition in vivo at 3.2 mg/kg: 51%

## CCC(CC)Oc1cc(C)nc(Oc2c(C)cc(OC)cc2C)c1C
[1]
  IC50: 0.002 µM
Rattus norvegicus [4]
  inhibition in vivo at 3.2 mg/kg: 75%
Rattus norvegicus [5]
  inhibition in vivo at 3.2 mg/kg: 55%

## CCC(CC)Oc1cc(C)nc(Oc2c(C)cc(C)cc2C)c1C
[1]
  IC50: 0.0068 µM
[6]
  pKa: 3.5
[7]
  solubility: < 1 µg/mL
[9]
  Ki: 0.0076 µM
[10]
  Ki: 0.0085 µM
Rattus norvegicus [4]
  inhibition in vivo at 3.2 mg/kg: 75%
Rattus norvegicus [5]
  inhibition in vivo at 3.2 mg/kg: 72%
Rattus norvegicus [11]; read-out: ID50 (the source's name)
  ED50: 35 mg/kg
Rattus norvegicus [11]; read-out: MED
  minimal effective dose: 10 mg/kg
[12]
  solubility: 0.2 µg/mL (≈ 0.611 µM)
[13]
  solubility: 3 µg/mL (≈ 9.16 µM)
[8]
  IC50: 0.0068 µM

## Cc1cc(C)c(Oc2nc(C)cc(OC3CCOC3)c2C)c(C)c1 (stereo unspecified)
[1]
  IC50: 0.1 µM

## CCC(CC)Oc1cc(C)nc(Oc2c(C)cc(O)cc2C)c1C
[1]
  IC50: 1.4 µM

## CCC(CC)Oc1cc(C)nc(Oc2c(C)cc(C)cc2C)c1C(=O)OC
[1]
  IC50: 0.47 µM

## CCc1c(C)nc(Oc2c(C)cc(C)cc2C)c(C)c1OC(CC)CC
[1]
  IC50: > 10 µM

## CCC(CC)Oc1cc(C)nc(Oc2c(C)cc(F)cc2C)c1C
[1]
  IC50: 0.032 µM

## CCC(C)Oc1cc(C)nc(Oc2c(C)cc(C)cc2C)c1C (stereo unspecified)
[1]
  IC50: 0.028 µM
Rattus norvegicus [2]
  inhibition in vivo at 3.2 mg/kg: 74%
Rattus norvegicus [3]
  inhibition in vivo at 3.2 mg/kg: 42%

## CCC(CC)Oc1cc(C)nc(Oc2c(C)cc(C)cc2C)c1C(=O)O
[1]
  IC50: > 10 µM

## CCc1cc(C)c(Oc2nc(C)cc(OC(CC)CC)c2C)c(C)c1
[1]
  IC50: 0.011 µM
Rattus norvegicus [2]
  inhibition in vivo at 3.2 mg/kg: 55%
Rattus norvegicus [3]
  inhibition in vivo at 3.2 mg/kg: 56%

## CCC(CC)Oc1cc(C)nc(Oc2c(C)cc(C=O)cc2C)c1C
[1]
  IC50: 0.04 µM
